Experimental data collected from several papers.
Protocols differ between the studies behind these lines.
ABCG2: Broad substrate specificity ATP-binding cassette transporter ABCG2 (ABCG2, Homo sapiens, UniProt Q9UNQ0)

| Structure (SMILES) | tested on | assay | test system | conditions | measurement | result |
| --- | --- | --- | --- | --- | --- | --- |
| COc1ccc2c(=O)n(C)c(-c3ccccc3)nc2c1 | – | – | male Sprague-Dawley rat, spleen | oral, 30 mg/kg, 15 min | concentration | 7.53 ng/mL |
| O=C(O)CSc1nnc(Br)n1-c1ccc(C2CC2)c2ccccc12 | ABCG2 | transporter uptake, inhibitor | Caco-2 | 100 µM, 2 h | inhibition | 38% |
| Cc1cc(C)cc(NC(=O)CN(C)S(=O)(=O)c2ccc3[nH]c4c(c3c2)CCCC4)c1 | K562 | cell growth or viability | – | – | IC50 | 12.8 µM |
| C[C@H](C(=O)N1Cc2c(-c3ccc(C(=O)N4CCCc5ccccc54)cc3)cnn2C[C@@H]1C)c1ccccc1 | ABCG2 | – | dog, MDCK-MDR1 | – | Papp B→A | 13.4 ×10⁻⁶ cm/s |
| Cc1noc(C)c1Cn1cc(N2C(=O)CN(Cc3cccc(O)c3)C2=O)cn1 | – | – | male Sprague-Dawley rat, plasma | oral, 100 mg/kg, 12 h | concentration | 11.4 ng/mL |
| O=C(N/N=C/c1ccc2ccccc2c1)c1ccc(O)c(O)c1 | K562 | cell growth or viability | – | – | IC50 | 28.9 µM |
| CC(C)[C@@H]1Cn2ncc(-c3ccc(C(=O)N4CCCc5ccccc54)cc3)c2CN1C(=O)Cc1ccccc1 | ABCG2 | – | dog, MDCK-MDR1 | – | Papp B→A | 5.2 ×10⁻⁶ cm/s |
| COC(=O)/C(C#N)=C1\Nc2ccccc2O1 | K562 | cell growth or viability | – | – | IC50 | 20.7 µM |
| CO[C@H](C(=O)N1Cc2c(-c3ccc(C(=O)N4CCCc5ccccc54)cc3)cnn2C[C@H]1C(C)C)c1ccccc1 (single isomer, unassigned) | ABCG2 | – | dog, MDCK-MDR1 | – | Papp B→A | 8.4 ×10⁻⁶ cm/s |
| COc1cccc(-c2n[nH]c(SCc3ccccn3)n2)c1OC | – | – | female Sprague-Dawley rat, plasma | oral, 100 mg/kg, 1 h, single dose | concentration | 62200 ng/mL |
| C=CC1(C)CC(OC(=O)CSCCCCCN(C)C)C2(C)C(C)CCC3(CCC(=O)C32)C(C)C1O (stereo not drawn) | K562 | cell growth or viability | – | – | IC50 | 9.67 µM |
| C/C(O)=C(\C#N)C(=O)Nc1ccc(C(F)(F)F)cc1 | ABCG2 | – | Caco-2 | 1 µM, 2 h, pH 7.4 | efflux ratio | 6.06 |
| CCc1cc(-c2noc(-c3cc(OC)nc(C4CCCC4)c3)n2)cc(C)c1OC[C@@H](O)CO | – | – | Wistar rat, plasma | oral, 1 mg/kg, 6 h, single dose | concentration | 41.1 ng/mL |
| Cc1nnc(SCC(=O)Nc2ccc(Br)cc2)nc1O | K562 | cell growth or viability | – | – | IC50 | > 200 µM |
| CO[C@H](C(=O)N1Cc2c(-c3ccc(C(=O)N4CCCc5ccccc54)cc3)cnn2C[C@H]1C(C)C)c1cnn(C)c1 (single isomer, unassigned) | ABCG2 | – | dog, MDCK-MDR1 | – | Papp B→A | 26.1 ×10⁻⁶ cm/s |
| CCOC(=O)[C@@]12C[C@@H]1[C@@H](n1ccc3c(NC)nc(C#Cc4ccc(Cl)s4)nc31)[C@H](O)[C@@H]2O | – | – | male Sprague-Dawley rat, plasma | oral, 1 mg/kg, 2 h | concentration | 5.92 ng/mL |
| CCC1(C)CC(OC(=O)CSc2nnc(N)[nH]2)C2(C)C(C)CCC3(CCC(=O)C32)C(C)C1O (stereo not drawn) | K562 | cell growth or viability | – | – | IC50 | 21.3 µM |
| Cc1n[nH]c(CC(=O)N2Cc3c(-c4ccc(C(=O)N5CCCc6ccccc65)cc4)cnn3C[C@H]2C)n1 | ABCG2 | – | dog, MDCK-MDR1 | – | Papp B→A | 14.1 ×10⁻⁶ cm/s |
